Holding throughout (type): ADME
Series [1] in a line: Tested for the half life period at the pH of 2.5. The following applies: pH 2.5. The essentials: (§1)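 Hydrolysis followed by HPLC at 37 °C: 2 mM solutions in phosphate mobile phase B with 4 mM 2,6-lutidine as internal standard, pH set to 2.5 or 7.2 with HCl or KOH. Reverse-phase gradient of acetonitrile/mobile phase B, detection at 250 nm. Half-life derived from disappearance over time. For fast pH 7.2 conversion, acidic solution brought to 7.2 then back to 2.5 (<1 min).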

Series [2] can be described thus: Tested for the half life period at the pH of 7.2. The following applies: pH 7.2. The essentials: as §1
Series [3] is described as follows: Tested for the half life period at the pH of 2.5; Stable. The conditions noted are these: pH 2.5. The essentials: as §1
A short description of series [4]: Tested for the half life period at the pH of 7.2; Stable. The conditions noted are these: pH 7.2. The gist of the method: as §1

For `N[C@@H](CSC(=O)c1ccccc1O)C(=O)O`, the half-life was 251 min in series [1] and under 1 min in series [2].
As to `O=C(N[C@@H](CS)C(=O)O)c1ccccc1O`, the T1/2 result in series [3] and in series [4] was “Stable” each time.
In series [1], `O=C(O)[C@@H]1CSC(c2ncccc2O)=N1` gave a half-life of 524 min. The T1/2 entry in series [4] is “Stable”.
On to “deaza-desmethyl-DFT complex with iron (III)”, for which the T1/2 in series [1] was over 20 days; in series [4], “Stable”.
In the case of `C[C@]1(C(=O)O)CSC(c2ncccc2O)=N1` [DESFERRITHIOCIN], the half-life in series [1] is 1120 min. The T1/2 result in series [4] was “Stable”.
Regarding `O=C(O)[C@@H]1CSC(c2ccccc2O)=N1`, the half-life in series [1] was 1900 min. Besides, the T1/2 entry in series [4] is on record as “Stable”.

For the origin of these results see ChEMBL document CHEMBL1127449, “An investigation of desferrithiocin metabolism” (J Med Chem, 1994).
